From PubChem BioAssay
MT stabilizer: stabilizes microtubules in HeLa cells; HeLa tubulin immunostaining HCS, 24 h; share of cells brighter than vehicle mean+2SD; % tubulin-high responders, % at 10 µM; 200,000 tested, 0.83% active;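 active means plate Z-score above 3 for both tubulin-high and condensed-nucleus cell shares, with cell loss under 80%, at 10 µM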;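 further: anti alpha tubulin signal scored within the nucleus-defined area of each cell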
Ba/F3 V617F tox: reduce viability of Ba/F3 cells dependent on JAK2V617F. Ba/F3 EpoR-JAK2V617F viability, ATP luminescence. inhibition, % at 5.6 µM. 220,000 tested, 1.1% active;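 active means inhibition above the campaign mean plus 3 SD over all tested compounds, cut at about 24% in these data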;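 further: cytokine-independent growth of Ba/F3 cells driven by EpoR plus mutant JAK2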
b-catenin transl: alters nuclear translocation of beta-catenin in HeLa cells; immunofluorescence imaging; nuclear translocation activity, % at 5 µM; 190,000 tested, 0.3% active; AID 1665;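 active means nuclear translocation activity above 50% at 5 µM, with a well cell count of 50 or more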;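 further: per-cell ratio of nuclear to cytoplasmic median beta-catenin stain intensity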
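Technique: fluorescence imaging of beta-catenin antibody stain plus DAPI / Material: human HeLa cell line / Incubation: compound treatment 24 h, 37°C, 5% CO2 / Read-out basis: % activation of per-cell nuclear versus cytoplasmic median beta-catenin signal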
IEC-6 tox: kills IEC-6 intestinal cells in KLF5 counter-screen; IEC-6 cytotoxicity, luminescence viability; inhibition, % at 5 µM; 290,000 tested, 0.78% active; AID 1825
KLF5 inhibitor: inhibitors of KLF5 expression. DLD-1 KLF5 promoter-luciferase reporter, luminescence. inhibition, % at 5 µM. 290,000 tested, 0.23% active;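 active means inhibition above a per-plate limit of that plate's mean compound inhibition plus 3 SD, cut at about 60% in these data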;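 further: higher means less KLF5 promoter-driven luciferase light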
BaF3 tox: reduces parental Ba/F3 cell viability, JAK2V617F counter-screen; CellTiter-Glo ATP luminescence; inhibition, % at 5.6 µM; 220,000 tested, 1.1% active;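 active means inhibition above a per-campaign cutoff, the mean inhibition of all tested compounds plus 3 SD, cut at about 27% in these data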
IEC-6 cytotox cf: IEC-6 cytotoxicity, confirmation assay | shares compounds with IEC-6 tox | IEC-6 rat intestinal epithelial viability, luminescence | inhibition, % at 5 µM | 1,900 tested, 63% active | AID 1907
Hits are given with their value; - = inactive; . = no result shown. In the library only some 2.1% were active in any assay of this set; here they are far more common. Unless noted, no stated cut-off is given here; in the data, active means inhibition above about 22%; inactive means the rest.

SMILES | MT stabilizer | Ba/F3 V617F tox | b-catenin transl | IEC-6 tox | KLF5 inhibitor | BaF3 tox | IEC-6 cytotox cf
Cc1c(Cl)c([N+](=O)[O-])nn1Cc1ccc(C(=O)Nc2ccc(Cl)cn2)o1 | - | - | - | - | - | - | .
Nc1ccc(OC(=O)Nc2ccc(O)cc2)cc1 | . | - | - | - | - | - | .
CN1C(=O)C(C)(C)c2cc(S(=O)(=O)N3CCN(c4ccccc4)CC3)ccc21 | . | . | . | - | - | . | .
CCOC(=O)C1(CCc2ccccc2)CCN(C(=O)c2ccoc2)CC1 | - | - | - | - | - | - | .
CCC(=O)NC(c1ccc(Cl)cc1Cl)c1ccc2cccnc2c1O (configuration not stated) | . | . | . | 26 | 86 | . | 70
Oc1ccc(-c2cnc(-c3ccc(O)cc3)nc2)cc1 | . | . | . | 41 | - | . | -
CC1(C)CNc2cc(N)ccc2S1 | - | - | - | - | - | - | .
COc1cccc(N2CC(O)=C(c3nc4ccccc4c(=O)[nH]3)C2=N)c1 | 26.5 | 78.3 | 108.7 | 51.0 | - | 81.3 | 63.7
Cc1cc(NC(c2ccc(Cl)cc2)c2ccc3cccnc3c2O)no1 (configuration not stated) | - | - | . | 39 | - | 55 | 72
O=c1[nH]c(/C=C2\C=Nc3ccccc32)c(O)n1Cc1ccccc1F | - | 98.6 | - | 40.6 | - | 66.7 | 37.0
COc1ccc(Cl)cc1NC(=O)CSc1nc(Nc2ccccc2)nc(N2CCOCC2)n1 | . | . | . | 30 | - | . | -
COC(=O)CCC(=O)Nc1ccc(Cl)c(Cl)c1 | - | - | - | - | - | - | .
Cc1ccc(C(=O)C(C)OC(=O)CCN2C(=O)C3C4C=CC(C5CC45)C3C2=O)cc1 (configuration not stated) | . | . | . | - | - | . | .
CCc1nnc(NC(=O)CS(=O)(=O)Cc2ccccc2)s1 | . | . | . | - | - | . | .
Cc1cc(C)c(NC(=S)N2CCC(N(C)CC3CCCO3)CC2)c(C)c1 (configuration not stated) | - | - | - | 27 | - | - | -
CCCc1cc(=O)oc2cc(OCC(=O)NCCc3c[nH]c4ccccc34)ccc12 | . | . | . | - | - | . | .
C1=Nc2c(Nc3ccccc3)ncnc2Oc2ccccc21 | - | - | - | 53 | - | - | 33
O=C(N/C(=C/c1ccccc1F)C(=O)N1CCCCC1)c1ccccc1 | . | . | . | - | - | . | .
c1ccc(-c2noc(-c3ccncc3)n2)nc1 | - | 32.7 | - | 29.0 | - | 34.2 | 25.2
COC(=O)CSc1nn(-c2ccc(F)cc2)c(=S)s1 | - | - | - | - | - | - | .
Cc1ccc(CSCC(=O)NCc2cccnc2)cc1 | - | - | - | - | - | - | .
O=C(NCc1ccc2c(c1)OCO2)c1nc(S(=O)(=O)Cc2ccccc2)ncc1Cl | . | . | . | 24 | - | . | -
CCn1c(C)c2c(C)nnc(C)c2c1C | - | - | . | - | - | - | .
FC(F)(F)c1cccc(-c2nc3nc(Cl)c(Cl)nc3[nH]2)c1 | . | - | - | 31 | - | - | 39
CC1CCN(c2ccc([N+](=O)[O-])cc2C(=O)O)CC1 | - | - | - | - | - | - | .
SMILES | MT stabilizer | Ba/F3 V617F tox | b-catenin transl | IEC-6 tox | KLF5 inhibitor | BaF3 tox | IEC-6 cytotox cf
COc1ccc(N2CCN(CCCn3c(=S)[nH]c4ncccc4c3=O)CC2)cc1 | - | - | . | 30 | - | - | -
O=C(CCNS(=O)(=O)c1ccccc1)N1CCN(c2ccccc2)CC1 | . | . | . | - | - | . | .
Cc1cnc(NC(=O)CCc2ccccc2)s1 | . | . | . | 31 | - | . | -
CCCSc1nsc(NC(=O)CCC)n1 | - | - | - | - | - | - | .
N#CC(C#N)=C(N)CSc1cccc[n+]1[O-] | - | - | - | 23.8 | - | - | -
CCCCC(=O)Nc1ccc(C(=O)OC2CCCCC2)cc1 | - | - | - | 24.4 | - | - | -
O=C(CNCc1ccccc1)Nc1ccc(Oc2ccccc2)cc1 | - | 62 | - | 60 | - | 52 | -
Cn1c(=O)c(C(=O)NCc2ccc(Cl)cc2)c(O)c2ccccc21 | . | . | . | - | - | . | .
Cc1cc(C(=O)NC2CC(C)(C)Cc3c2cnn3-c2ccccc2)n(C)n1 (configuration not stated) | . | . | . | - | - | . | .
CCCCC(=O)NC(c1ccccc1)c1ccc2cccnc2c1O (configuration not stated) | . | . | . | 24 | 96 | . | 54
CCC(=O)Nc1ccc(NC(=S)NC(=O)Cc2ccccc2)cc1 | - | - | - | - | - | - | .
COc1ccc2nc(-c3ccccc3)[nH]c2c1 | - | - | - | - | - | - | .
COc1ccc(C2=Nn3c(nnc3-c3ccc(OC)cc3)SC2)cc1 | 29 | 64 | . | 82 | - | 76 | 58
O=C(O)CN1C(=O)C(=O)N(Cc2ccc(Cl)cc2Cl)C1=O | . | . | . | - | - | . | .
CCN1/C(=C\C(=S)Nc2ccccc2)Sc2ccccc21 | - | - | - | - | - | - | .
Cc1[nH]c2ccccc2c1/C=N/NC(=O)c1cc(-c2ccncc2)nc2ccccc12 | . | . | . | 40.1 | - | . | 53.5
C=CCOc1ccc(C(=O)Nc2ccccc2C(=O)NCc2cccnc2)cc1 | . | . | . | 39 | - | . | 26
O=C(Cc1ccccc1)Nc1ccc(Cl)cn1 | . | . | . | - | - | . | .
CC(=O)N/N=C/c1c(C)[nH]n(-c2ccccc2)c1=O | - | - | - | - | - | - | .
O=C(OCn1ncc(Br)c(Br)c1=O)c1ccccc1Cl | - | 40 | - | 23 | - | 37 | 54
CC1CCN(S(=O)(=O)c2ccc(NC(=O)c3ccncc3)cc2)CC1 | . | . | . | - | - | . | .
O=C(Nc1ccc(NC(=O)c2ccc([N+](=O)[O-])o2)cc1Cl)c1ccco1 | . | . | . | 101 | - | . | 27
O=C1c2ccccc2C(=O)N1CC(O)COc1ccc(Br)cc1 (configuration not stated) | . | . | . | - | - | . | .
CCC(C)c1ccc(NC(=O)Nc2cnccn2)cc1 (configuration not stated) | . | . | . | 78.8 | - | . | 55.2
CCOC(=O)c1ccc(NC(=O)CCS(=O)(=O)Cc2ccccc2)cc1 | . | . | . | - | - | . | .
SMILES | MT stabilizer | Ba/F3 V617F tox | b-catenin transl | IEC-6 tox | KLF5 inhibitor | BaF3 tox | IEC-6 cytotox cf
O=c1c(Cl)c(Cl)cnn1Cc1ccc(F)cc1 | - | - | - | 27 | - | - | -
O=C(CSc1cccc[n+]1[O-])c1cc(Cl)ccc1Cl | - | - | - | 27.5 | - | - | -
CCOc1ccccc1N1CCN(C(=S)Nc2ccc(S(=O)(=O)Nc3ncccn3)cc2)CC1 | . | . | . | - | - | . | .
O=C(Nc1ccc(F)cc1)C1CCCN(S(=O)(=O)c2ccc3[nH]c(=O)ccc3c2)C1 (configuration not stated) | . | . | . | - | - | . | .
COc1ccc(CCn2c(=O)c3cccnc3n(Cc3cccc([N+](=O)[O-])c3)c2=O)cc1OC | - | - | - | - | - | - | .
Cc1ccc2oc(C(=O)NCc3ccc4c(c3)OCO4)c(C)c2c1 | - | - | - | 48 | - | - | -
Cc1cc2c(cc1C)C(c1ccccc1OC(C)C)CC(=O)N2 (configuration not stated) | . | . | . | 44 | - | . | 31
COc1ccc2[nH]c3c(N4CCc5ccccc5C4)ncnc3c2c1 | . | 75.7 | 115.4 | 77.2 | - | 78.0 | 65.9
O=C(NCc1ccccc1)c1c(Cl)nc(Cl)c(Cl)c1Cl | . | . | . | 23 | - | . | -
CS(=O)(=O)/C(C#N)=C\c1cnc(S(=O)(=O)c2ccccc2)s1 | . | . | . | 36 | - | . | -
